# Source: PMC12124638 (Journal of medicinal chemistry, 2017)
# Non-standard residues stand in square brackets, D forms with d. Residues, ends and D or L forms follow the SMILES beside them. *: point of attachment. Cha = N[C@@H](CC1CCCCC1)C(=O)O; Decanoyl = CCCCCCCCCC(=O)*; Heptanoyl = CCCCCCC(=O)*; Octanoyl = CCCCCCCC(=O)*; Dab = NCC[C@H](N)C(=O)O; Hexanoyl = CCCCCC(=O)*
# Tests used:
# [1] = tested on: methicillin-resistant S. aureus strain LAC; test: Catheter-associated biofilm in vitro; type: cell-based, Staphylococcus aureus; conditions: for reduction of viable biofilm-associated S. aureus cells: established catheter biofilm, n=6 catheters
# [2] = tested on: methicillin-resistant S. aureus ATCC 43300
# [3] = tested on: Acinetobacter baumannii ATCC 19606; test: Sensitization to antibiotics, checkerboard MIC; type: cell-based; conditions: for Sensitization factor, rifampicin, Acinetobacter baumannii ATCC 19606: ratio of the MIC in the absence of paenipeptins to that in the presence of 4 μg/mL
# [4] = tested on: Klebsiella pneumoniae AR 0109; test: MIC, polymyxin-resistant strain; type: cell-based; conditions: FDA-CDC Antibiotic-Resistance Bank
# E. coli UAMS-ECPR2 = type: cell-based, Escherichia coli; conditions: polymyxin-resistant derivative of E. coli ATCC 25922
# K. pneumoniae UAMS-KPPR3 = test: MIC, polymyxin-resistant strain; type: cell-based, Klebsiella pneumoniae; conditions: polymyxin-resistant derivative of K. pneumoniae ATCC 13883
# E. coli UAMS-ECPR1 = test: MIC, polymyxin-resistant strain; type: cell-based, Escherichia coli; conditions: polymyxin-resistant derivative of E. coli ATCC 25922
# K. pneumoniae UAMS-KPPR1 = test: MIC, polymyxin-resistant strain; type: cell-based, Klebsiella pneumoniae; conditions: polymyxin-resistant derivative of K. pneumoniae ATCC 13883
# [5] = tested on: Klebsiella pneumoniae ATCC 13883; test: Sensitization to antibiotics, checkerboard MIC; type: cell-based; conditions: for Sensitization factor, clarithromycin, Klebsiella pneumoniae ATCC 13883: MIC without / with 4 μg/mL paenipeptin; for Sensitization factor, rifampicin, Klebsiella pneumoniae ATCC 13883: ratio of the MIC in the absence of paenipeptins to that in the presence of 4 μg/mL
# P. aeruginosa ATCC 27853 [6] = tested on: P. aeruginosa ATCC 27853
# S. aureus ATCC 29213 [7] = test: Time-kill assay; type: cell-based, Staphylococcus aureus; conditions: for reduction of viable S. aureus cells: after 4 h
# In short: (§1)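 Time-kill is run with test compound at 8, 16 and 32 μg/mL. Surviving cells are counted by plating on TSA at 0, 2, 4, 6 and 24 h. Three independent experiments are run, one replicate each. Results are given as mean ± standard deviation, and final-timepoint counts are compared by ANOVA with Tukey HSD.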
# P. aeruginosa ATCC 27853 [8] = test: Potassium ion release assay, PBFI probe; type: cell-based, Pseudomonas aeruginosa; conditions: PBFI fluorescence; tested 8–64 μg/mL
# [9] = tested on: Escherichia coli ATCC 25922; test: MIC in 95% human serum; type: cell-based; conditions: against both E. coli and S. aureus; 95% human serum versus TSB
# P. aeruginosa ATCC 27853 [10] = test: Cytoplasmic membrane integrity assay, DiSC3; type: cell-based, Pseudomonas aeruginosa; conditions: increase of DiSC3(5) fluorescence; tested 8–64 μg/mL; buffer with 0.2 mM EDTA
# P. aeruginosa ATCC 27853 [11] = test: Time-kill assay; type: cell-based, Pseudomonas aeruginosa
# In short: as §1
# S. aureus ATCC 29213 [12] = test: Cytoplasmic membrane integrity assay, DiSC3; type: cell-based, Staphylococcus aureus; conditions: increase of DiSC3(5) fluorescence; tested 8–64 μg/mL
# P. aeruginosa ATCC 27853 [13] = test: Catheter-associated biofilm in vitro; type: cell-based, Pseudomonas aeruginosa; conditions: 40× MIC (40 μg/ml), 72 h exposure, n=6
# S. aureus ATCC 29213 [14] = test: Potassium ion release assay, PBFI probe; type: cell-based, Staphylococcus aureus; conditions: PBFI fluorescence; tested 8–64 μg/mL
# P. aeruginosa ATCC 27853 [15] = test: Impact of purified lipopolysaccharide; type: cell-based, Pseudomonas aeruginosa; conditions: LPS from E. coli O111:B4 at 100 μg/ml; analogue 17 at 16 μg/mL; 37°C, 60 min
# In short: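 Cells are diluted in TSB to about 10^6 CFU/mL. E. coli O111:B4 LPS (final 10, 25, 50 or 100 μg/mL) is added, then test compound at final 16 μg/mL. Incubation is 60 min at 37 °C with shaking at 200 rpm. Survivors are counted on TSA. Three independent experiments are run, one replicate each. Counts are analysed by ANOVA and Tukey HSD.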
# [16] = cited from earlier work
# Gram-negative bacteria = conditions: cited from earlier work
# [17] = MIC without / with 4 μg/mL paenipeptin
molecule,measurement,setting,value
CCCCCCCCCC(=O)N[C@@H](CCN)C(=O)N[C@H](C(=O)N[C@@H](CCN)C(=O)N[C@H](Cc1ccccc1)C(=O)N[C@@H](CC(C)C)C(=O)N[C@@H](CCN)C(=O)N[C@@H](C(=O)N[C@@H](CC(C)C)C(=O)N[C@@H](CO)C(N)=O)C(C)C)[C@@H](C)CC [Analogue 12] (Decanoyl-[Dab]I[Dab][dF]L[Dab][dV]LS-NH2),activity in the context of an established catheter-associated biofilm,[1]; data not shown,no activity
CCCCCCCCCC(=O)N[C@@H](CCN)C(=O)N[C@H](C(=O)N[C@H](C(=O)N[C@H](CC(C)C)C(=O)N[C@@H](CC(C)C)C(=O)N[C@@H](CCN)C(=O)N[C@@H](C(=O)N[C@@H](CC(C)C)C(=O)N[C@@H](CO)C(N)=O)C(C)C)[C@@H](C)O)[C@@H](C)CC [Analogue 13] (Decanoyl-[Dab]IT[dL]L[Dab][dV]LS-NH2),"MIC, S. aureus ATCC 43300",[2],>32 µg/mL
same,"MIC, A. baumannii ATCC 19606",A. baumannii ATCC 19606,>32 µg/mL
same,"synergism with rifampicin, in words",[3]; against Acinetobacter and Klebsiella,did not show synergism
Polymyxin B,"MIC, Klebsiella pneumoniae AR 0109",[4],16 to 32 µg/mL
same,"MIC, E. coli UAMS-ECPR2",E. coli UAMS-ECPR2,32 µg/mL
same,"MIC, K. pneumoniae UAMS-KPPR3",K. pneumoniae UAMS-KPPR3,>32 µg/mL
same,"MIC, E. coli UAMS-ECPR1",E. coli UAMS-ECPR1,32 µg/mL
same,"MIC, K. pneumoniae UAMS-KPPR1",K. pneumoniae UAMS-KPPR1,>32 µg/mL
CCCCCCCC(=O)N[C@@H](CCN)C(=O)N[C@H](C(=O)N[C@@H](CCN)C(=O)N[C@H](Cc1ccccc1)C(=O)N[C@@H](CC(C)C)C(=O)N[C@@H](CCN)C(=O)N[C@@H](C(=O)N[C@@H](CC(C)C)C(=O)N[C@@H](CCN)C(N)=O)C(C)C)[C@@H](C)CC [Analogue 9] (Octanoyl-[Dab]I[Dab][dF]L[Dab][dV]L[Dab]-NH2),"Sensitization factor, clarithromycin, Klebsiella pneumoniae ATCC 13883",[5],"2,048"
same,"Sensitization factor, rifampicin, Klebsiella pneumoniae ATCC 13883",[5],"≥8,192"
same,"Sensitization factor, clarithromycin, Acinetobacter baumannii ATCC 19606",[3]; [17],"4,096–8,192"
same,"Sensitization factor, erythromycin, Acinetobacter baumannii ATCC 19606",[3]; [17],128–256
same,"Sensitization factor, vancomycin, Acinetobacter baumannii ATCC 19606",[3]; [17],64–128
same,"Sensitization factor, rifampicin, Acinetobacter baumannii ATCC 19606",[3],"8,192"
CCCCCCCC(=O)N[C@@H](CCN)C(=O)N[C@@H](CCN)C(=O)N[C@@H](CCN)C(=O)N[C@H](Cc1ccccc1)C(=O)N[C@@H](CC(C)C)C(=O)N[C@@H](CCN)C(=O)N[C@@H](C(=O)N[C@@H](CC(C)C)C(=O)N[C@@H](CCN)C(N)=O)C(C)C [Analogue 10] (Octanoyl-[Dab][Dab][Dab][dF]L[Dab][dV]L[Dab]-NH2),"MIC, S. aureus ATCC 43300",[2],>32 µg/mL
same,"MIC, A. baumannii ATCC 19606",A. baumannii ATCC 19606,>32 µg/mL
same,"MIC, P. aeruginosa ATCC 27853",P. aeruginosa ATCC 27853 [6],16 to 32 µg/mL
same,"Sensitization factor, rifampicin, Acinetobacter baumannii ATCC 19606",[3],256–512
CC[C@H](C)[C@H](NC(=O)[C@H](CCN)NC(=O)[C@@H](N)CC1CCCCC1)C(=O)N[C@@H](CCN)C(=O)N[C@H](Cc1ccccc1)C(=O)N[C@@H](CC(C)C)C(=O)N[C@@H](CCN)C(=O)N[C@@H](C(=O)N[C@@H](CC(C)C)C(=O)N[C@@H](CO)C(N)=O)C(C)C [Analogue 16] (H-[Cha][Dab]I[Dab][dF]L[Dab][dV]LS-NH2),"Sensitization factor, clarithromycin, Klebsiella pneumoniae ATCC 13883",[5],"2,048–4,096"
same,"Sensitization factor, rifampicin, Klebsiella pneumoniae ATCC 13883",[5],"≥8,192"
same,"Sensitization factor, ampicillin, Acinetobacter baumannii ATCC 19606",[3]; [17],2–4
same,"Sensitization factor, clarithromycin, Acinetobacter baumannii ATCC 19606",[3]; [17],"2,048"
same,"Sensitization factor, vancomycin, Acinetobacter baumannii ATCC 19606",[3]; [17],32–64
same,"Sensitization factor, rifampicin, Acinetobacter baumannii ATCC 19606",[3],"4,096"
CCCCCCC(=O)N[C@@H](CCN)C(=O)N[C@H](C(=O)N[C@@H](CCN)C(=O)N[C@H](Cc1ccccc1)C(=O)N[C@@H](CC(C)C)C(=O)N[C@@H](CCN)C(=O)N[C@@H](C(=O)N[C@@H](CC(C)C)C(=O)N[C@@H](CO)C(N)=O)C(C)C)C(C)C [Analogue 2] (Heptanoyl-[Dab]V[Dab][dF]L[Dab][dV]LS-NH2),"Sensitization factor, rifampicin, Klebsiella pneumoniae ATCC 13883",[5],"4,096"
same,"Sensitization factor, rifampicin, Acinetobacter baumannii ATCC 19606",[3],256–512
CC(C)C[C@H](NC(=O)[C@@H](Cc1ccccc1)NC(=O)[C@H](CCN)NC(=O)[C@H](Cc1ccccc1)NC(=O)[C@H](CCN)NC(=O)[C@@H](N)CC1CCCCC1)C(=O)N[C@@H](CCN)C(=O)N[C@H](CC(C)C)C(=O)N[C@@H](Cc1ccccc1)C(=O)N[C@@H](CO)C(N)=O [Analogue 17] (H-[Cha][Dab]F[Dab][dF]L[Dab][dL]FS-NH2),viable S. aureus cells on exposure,S. aureus ATCC 29213 [7]; 8 μg/ml,Regrowth
same,reduction of viable S. aureus cells,S. aureus ATCC 29213 [7]; 16 μg/ml,3.1 logs
same,reduction of viable S. aureus cells,S. aureus ATCC 29213 [7]; 32 μg/ml,5.4 logs
same,concentration that significantly released intracellular potassium ions,P. aeruginosa ATCC 27853 [8],32 to 64 µg/mL
same,increase in MIC in the presence of human serum,[9],8 to 16 fold
same,reduction in activity in the presence of human serum,[9],88–94%
same,concentration that depolarized the membrane potential,P. aeruginosa ATCC 27853 [10],≥ 16 µg/mL
same,reduction of viable P. aeruginosa cells,"P. aeruginosa ATCC 27853 [11]; 8 μg/ml, 2 h",2.2 log
same,viable P. aeruginosa cells at 24 h,"P. aeruginosa ATCC 27853 [11]; 8 μg/ml, 24 h",significant bacterial regrowth
same,reduction of viable P. aeruginosa cells,"P. aeruginosa ATCC 27853 [11]; 16 μg/ml, within 2 h",3.7 logs
same,viable P. aeruginosa cells after 24 h exposure,"P. aeruginosa ATCC 27853 [11]; 32 μg/ml or 16 μg/ml, 24 h",no viable cells were detected
same,reduction of viable P. aeruginosa cells,"P. aeruginosa ATCC 27853 [11]; 32 μg/ml, within 2 h",5.1 logs
same,concentration that depolarized the membrane potential,S. aureus ATCC 29213 [12],≥ 16 µg/mL
same,reduction in the number of viable P. aeruginosa cells in an established biofilm,P. aeruginosa ATCC 27853 [13],2.6 log
same,concentration that significantly released intracellular potassium ions,S. aureus ATCC 29213 [14],32 to 64 µg/mL
same,reduction of viable biofilm-associated S. aureus cells,"[1]; 40 μg/mL (5 × MIC), 72 h exposure",3 log
same,reduction of viable biofilm-associated S. aureus cells,"[1]; 160 μg/mL (20 × MIC), 72 h exposure",5 log
same,catheters completely cleared of viable bacteria,"[1]; 20 times the MIC of each antibiotic, six catheters, 72 h exposure",50%
same,impact of purified LPS on bactericidal activity,P. aeruginosa ATCC 27853 [15],neutralized the bactericidal activity
CCCCCC(=O)N[C@@H](CCN)C(=O)N[C@H](C(=O)N[C@@H](CCN)C(=O)N[C@H](Cc1ccccc1)C(=O)N[C@@H](CC(C)C)C(=O)N[C@@H](CCN)C(=O)N[C@@H](C(=O)N[C@@H](CC(C)C)C(=O)N[C@@H](CO)C(N)=O)C(C)C)[C@@H](C)CC [Analogue 1] (Hexanoyl-[Dab]I[Dab][dF]L[Dab][dV]LS-NH2),"Sensitization factor, rifampicin, Klebsiella pneumoniae ATCC 13883",[5],"8,192"
same,"Sensitization factor, rifampicin, Acinetobacter baumannii ATCC 19606",[3],"4,096–8,192"
CCCCCCCCCC(=O)N[C@@H](Cc1c[nH]c2ccccc12)C(=O)N[C@H](CC(N)=O)C(=O)N[C@@H](CC(=O)O)C(=O)N[C@@H]1C(=O)NCC(=O)N[C@@H](CCCN)C(=O)N[C@@H](CC(=O)O)C(=O)N[C@H](C)C(=O)N[C@@H](CC(=O)O)C(=O)NCC(=O)N[C@H](CO)C(=O)N[C@@H]([C@H](C)CC(=O)O)C(=O)N[C@@H](CC(=O)c2ccccc2N)C(=O)O[C@@H]1C [daptomycin],bound to plasma proteins,[16],94%
"CO[C@H]1/C=C/O[C@@]2(C)Oc3c(C)c(O)c4c(O)c(c(/C=N/N5CCN(C)CC5)c(O)c4c3C2=O)NC(=O)/C(C)=C\C=C\[C@H](C)[C@H](O)[C@@H](C)[C@@H](O)[C@@H](C)[C@H](OC(C)=O)[C@@H]1C [rifampicin, reference compound]",MIC of rifampicin against Gram-negative bacteria without C10X,Gram-negative bacteria,8 to 32 µg/mL
same,MIC,"[3]; Acinetobacter baumannii, ATCC19606, read-out: MIC of rifampicin alone, in μM",19.4 µM
